One data set is filed under the species Xenopus laevis. Briefly: Tested for the effect on maxi-K-mediated outward current (mSlo) in Xenopus laevis oocytes at 20 uM. It counts as functional, frog. Summed up:
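Two-electrode voltage clamp was run on Xenopus laevis oocytes expressing cloned mSlo maxi-K channels. A single drug concentration was tested in at least five oocytes against iberiotoxin-sensitive outward K+ current. Output is the average percentage change in current relative to the drug-free control (100%).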

Data set [1] can be described thus: Tested for concentration in brain after 0.25 hrs of intravenous administration (5 mg/kg) to male rats. Particulars: rat. The data set is classed as ADME, organism-based. In a few lines:
(§1)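 Male rats got a single iv bolus of 5 mg/kg. Plasma and whole brain were sampled at 0.25 h and 2 h. Plasma is in ng/mL and brain in ng/g wet weight, each the mean of three animals ± standard deviation. Brain detection limit was 50 ng/g. Brain/plasma ratio was computed at each time point.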

Data set [2] can be described thus: Half-life in brain after intravenous administration (4.7 mg/kg) to male rats. It counts as ADME, organism-based. The following applies: rat. In a few lines:
(§2)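 Male rats got an iv bolus of 4.7 mg/kg, N=3 at each time point. Whole brain and plasma were sampled through 24 h. AUC (ng-h/mL plasma, ng-h/g brain) was calculated by the trapezoidal rule over 0–24 h. Brain/plasma ratio was taken from the AUC values. Cmax, Tmax and elimination half-lives were derived for brain and plasma.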

The nature of data set [3]: Tested for plasma concentration in the after 2 hrs of intravenous administration (5 mg/kg) to male rats. It counts as ADME, organism-based. Particulars: rat. Summed up: as §1
Data set [4] in a line: (§3) Tested for concentration in brain after intravenous administration (4.7 mg/kg) to male rats. It counts as ADME, organism-based. Particulars: rat. The arrangement: dose 4.7 mg/kg, route intravenous. In a few lines:
as §2

Data set [5] can be described thus: Ratio of the AUC values of brain and plasma after intravenous administration (4.7 mg/kg) to male rats was evaluated. The data set is classed as ADME, organism-based. Particulars: rat. In a few lines:
as §2

Data set [6] in a line: Compound was evaluated for Tmax in brain after intravenous administration in male rats. It counts as ADME, organism-based. Particulars: rat. Summed up: as §2
Data set [7] can be described thus: Ratio in brain and plasma after 2 hrs of intravenous administration (5 mg/kg) to male rats was evaluated. It counts as ADME, organism-based. The following applies: rat. Summed up:
as §1

Data set [8] can be described thus: Tested for concentration in brain after 2 hrs of intravenous administration (5 mg/kg) to male rats. It counts as ADME, organism-based. The following applies: rat. In a few lines: as §1
Data set [9] can be described thus: Half-life in plasma after intravenous administration (4.7 mg/kg) to male rats. It counts as ADME, organism-based. The following applies: rat. In a few lines:
as §2

Data set [10] in a line: Tested for plasma concentration in the after 0.25 hrs of intravenous administration (5 mg/kg) to male rats. The data set is classed as ADME, organism-based. Particulars: rat. In a few lines:
as §1

The next data set relates to Rattus norvegicus. Described as §3. The data set is classed as ADME, organism-based. Particulars: in vivo. In a few lines: as §2
A short description of data set [11]: Ratio in brain and plasma after 0.25 hrs of intravenous administration (5 mg/kg) to male rats was evaluated. Particulars: rat. It counts as ADME, organism-based. Summed up:
as §1

Data set [12] can be described thus: Tested for plasma concentration after intravenous administration (4.7 mg/kg) to male rats. The data set is classed as ADME, organism-based. The following applies: rat. In a few lines:
as §2

A short description of data set [13]: Tested for plasma concentration after 0.25 hrs of intravenous administration (5 mg/kg) to male rats. The data set is classed as ADME, organism-based. The following applies: rat. Summed up: as §1
The nature of data set [14]: Tested for ratio in brain and plasma after 2 hrs of intravenous administration (5 mg/kg) to male rats. The data set is classed as ADME, organism-based. Particulars: rat. In a few lines: as §1
Data set [15] can be described thus: Tested for plasma concentration after 2 hrs of intravenous administration (5 mg/kg) to male rats. It counts as ADME, organism-based. Particulars: rat. Summed up: as §1
A short description of data set [16]: Tested for ratio in brain and plasma after 0.25 hrs of intravenous administration (5 mg/kg) to male rats. It counts as ADME, organism-based. The following applies: rat. In a few lines:
as §1

The values that follow come from ChEMBL document CHEMBL1135174, “The synthesis and structure-activity relationships of 4-aryl-3-aminoquinolin-2-ones: a new class of calcium-dependent, large conductance, potassium (maxi-K) channel openers targeted for post-stroke neuroprotection” (Bioorg Med Chem Lett, 2002).

As usually defined, the half-life is the time in which the quantity being followed falls by half. A higher half-life goes with slow loss. A word on the Cmax: it is the highest concentration seen after dosing. By Kp is commonly meant tissue or fluid exposure divided by exposure in the circulation. Usually Tmax stands for the time at which the peak concentration occurs.

`O=S(=O)(Nc1c(O)nc2cc(C(F)(F)F)ccc2c1-c1cc(Cl)ccc1O)C(F)(F)F` yielded an Increase in the data set filed under Xenopus laevis of 213%.
The same measure, in the same setting: as for `Nc1c(O)nc2ccccc2c1-c1cc(Cl)ccc1O`, the figure is 114%; as for `Nc1c(O)nc2c(C(F)(F)F)cccc2c1-c1cc(Cl)ccc1O`, 112%.
In the case of `Nc1c(O)nc2ccc(C(F)(F)F)cc2c1-c1ccccc1O`, in the data set filed under Xenopus laevis, the Increase is on record as 137%.
As for `Nc1c(O)nc2ccc(C(F)(F)F)cc2c1-c1cc(Cl)ccc1O`, the concentration at 0.25 h in [1] was found to be 1310 ng/g; in [10], 802 ng/mL. Moreover, the half-life in data set [2] was 486 min; in data set [9] it was 456 min. In addition, the values for the concentration at 2 h in data set [3] and in data set [8] were 281 ng/mL and 1490 ng/g, respectively. Further, the Cmax in data set [4] was 1990 ng/g. For the same molecule, in data set [5], the partition ratio (Kp) stood at 7.1. Moreover, in [6], the Tmax was determined as 4.8 min. Further, in [7], the Kp at 2 h worked out at 5.3. Further, in the data set filed under Xenopus laevis, the Increase was 186%. Further, the AUC with Rattus norvegicus worked out at 19300 ng·h/g; in data set [12] it was 2700 ng·h/mL. Also, in data set [11], the Kp at 0.25 h stood at 1.6.
Regarding `Nc1c(O)nc2ccc(C(F)(F)F)cc2c1-c1ccccc1`, the Increase in the data set filed under Xenopus laevis was determined as 111%.
As for `Nc1c(O)nc2cccc(C(F)(F)F)c2c1-c1cc(Cl)ccc1O`, in the data set filed under Xenopus laevis, the Increase was determined as 191%.
`O=c1[nH]c2cc(C(F)(F)F)ccc2n1-c1cc(Cl)ccc1O`: the Increase in the data set filed under Xenopus laevis is on record as 132%.
Still for that read-out and setting: as for `CS(=O)(=O)Nc1c(O)nc2ccc(C(F)(F)F)cc2c1-c1cc(Cl)ccc1O`, the figure is 164%; as for `Nc1c(O)nc2ccc(Cl)cc2c1-c1cc(Cl)ccc1O`, 157%; as for `COc1ccc(Cl)cc1-c1c(N)c(O)nc2ccccc12`, 108%.
Still for that read-out and setting: as for `CC(=O)Nc1c(O)nc2ccc(C(F)(F)F)cc2c1-c1cc(Cl)ccc1O`, the figure is 120%.
As for `O=S(=O)(Nc1c(O)nc2ccc(C(F)(F)F)cc2c1-c1cc(Cl)ccc1O)C(F)(F)F`, the results for the concentration at 0.25 h in data set [1] and in [10] were under 50 ng/g and 1230 ng/mL, respectively. Besides, the results for the concentration at 2 h in [3] and in data set [8] were 125 ng/mL and under 50 ng/g, respectively. The Increase in the data set filed under Xenopus laevis worked out at 343%.
Regarding `Nc1c(O)nc2cc(C(F)(F)F)ccc2c1-c1cc(Cl)ccc1O`, the concentration at 0.25 h in [1] is 1470 ng/g; in data set [13], 1170 ng/mL. Also, in [14], the Kp at 2 h amounted to 4.4. Also, the Increase in the data set filed under Xenopus laevis was 159%. For the same molecule, the concentration at 2 h in data set [15] was found to be 339 ng/mL; in [8], 1480 ng/g. In data set [16], the Kp at 0.25 h is 1.3.
